Measurements published in PubChem BioAssay.
Activity calls are given as the source filed them.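 Rule for the calls, unless noted: active = fluorescence slope after compound addition differing from the mean of all tested samples at 99.7% confidence, mostly higher but some lower; inactive = the rest.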

How the values were obtained:
[1] = inhibitors of TNFa-induced NFkB p65 translocation, primary screen, imaging, HUVEC, MLSMR starter and 10KST1 sets (AID 438;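 active = inhibition above 20% together with a positive visual image hit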;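 note: compound added about 3h40 before a 20 min TNFalpha stimulation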;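 for inhibition: signal is the nuclear over cytoplasmic p65 intensity ratio per well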); conditions: HUVEC TNFa-induced p65 nuclear translocation; cell count: measured here: nuclei count (cytotoxicity indicator), at 2.08 µM; inhibition: at 2 µM, stronger effect = higher value, 0% TNFa-plus-vehicle, 100% no-TNFa wells
[2] = reduction of polyQ htt aggregates in cells – imaging, exon1htt(103Q)mCFP cells, high-content imaging, primary screen (AID 483;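 active = visual image review flags a hit and inhibition of aggregation exceeds 20%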;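 note: compound exposure lasted 3 days before fixation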;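 for nuclei count: percent of the per-plate median nuclei count of sample wells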); conditions: exon1htt(103Q)mCFP cell line, aggregate imaging, at 2 µM; inhibition of aggregation: stronger effect = higher value; nuclei count: measured here: cell count, toxicity
[3] = endothelial E-selectin expression blockers – imaging, HUVEC, immunofluorescence, MLSMR starter and 10KST1 sets, primary screen (AID 487;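 active = visually confirmed hit in the image check and inhibition above 20%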;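 for inhibition: signal is fraction of cell area covered by stained E-selectin grains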;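 for nuclei count: 100% = median nuclei count of all wells on the same plate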); conditions: HUVEC TNFalpha-induced E-selectin immunofluorescence imaging, at 2 µM; inhibition: stronger effect = higher value; nuclei count: measured here: cell number, toxicity
[4] = target: Voltage-gated potassium channel subunit beta-2 (Rattus norvegicus) (UniProt P62483); test: inhibitors of rat Kvbeta2 reductase activity – biochemical, NADPH fluorescence, primary screen (AID 622;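 active = fluorescence slope higher than the sample average by over 3 SD, cut at about -0.22 in these data, passing the limit was not always enough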;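 note: slope of raw intensity against log time taken from 70 to 1610 s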); conditions: recombinant KvBeta, 4-cyanobenzaldehyde reduction, at 10 µM, stronger effect = higher value
Sequence of Voltage-gated potassium channel subunit beta-2 (Rattus norvegicus) (P62483 whole entry, looked up): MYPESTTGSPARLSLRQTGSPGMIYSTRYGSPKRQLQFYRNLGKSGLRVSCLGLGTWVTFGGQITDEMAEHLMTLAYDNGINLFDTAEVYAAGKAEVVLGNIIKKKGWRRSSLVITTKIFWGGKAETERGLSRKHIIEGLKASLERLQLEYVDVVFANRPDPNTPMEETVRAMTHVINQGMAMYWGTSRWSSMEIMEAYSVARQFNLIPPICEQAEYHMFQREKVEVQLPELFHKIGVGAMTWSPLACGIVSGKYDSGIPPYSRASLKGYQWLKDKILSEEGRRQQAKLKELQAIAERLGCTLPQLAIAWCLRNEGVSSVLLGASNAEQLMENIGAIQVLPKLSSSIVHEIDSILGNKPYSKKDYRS

[5] = target: Voltage-gated potassium channel subunit beta-2 (Rattus norvegicus) (UniProt P62483); test: enhancers of rat Kvbeta2 NADPH turnover – biochemical, NADPH fluorescence, primary screen (AID 623;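 active = NADPH fluorescence slope more negative than the mean of all samples by about 3 SD, 99.7% confidence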;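 note: fluorescence intensity change per second fitted from 20 to 320 s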); conditions: Recombinant KvBeta, NADPH fluorescence decrease slope, 10 min; at 10 µM; stronger effect = lower value
[6] = target: Muscarinic acetylcholine receptor M4 (Homo sapiens) (UniProt P08173); test: M4-linked GIRK flux change, two-sided – cell-based, HEK293 M4/GIRK, thallium flux, BTC-AM, M4 allosteric agonist project, primary screen (AID 625); conditions: at 10 µM, actives lie on both sides;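 note: thallium influx through GIRK channels coupled to M4 in HEK293 cells with BTC-AM dye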
Sequence of Muscarinic acetylcholine receptor M4 (Homo sapiens) (P08173 whole entry, looked up): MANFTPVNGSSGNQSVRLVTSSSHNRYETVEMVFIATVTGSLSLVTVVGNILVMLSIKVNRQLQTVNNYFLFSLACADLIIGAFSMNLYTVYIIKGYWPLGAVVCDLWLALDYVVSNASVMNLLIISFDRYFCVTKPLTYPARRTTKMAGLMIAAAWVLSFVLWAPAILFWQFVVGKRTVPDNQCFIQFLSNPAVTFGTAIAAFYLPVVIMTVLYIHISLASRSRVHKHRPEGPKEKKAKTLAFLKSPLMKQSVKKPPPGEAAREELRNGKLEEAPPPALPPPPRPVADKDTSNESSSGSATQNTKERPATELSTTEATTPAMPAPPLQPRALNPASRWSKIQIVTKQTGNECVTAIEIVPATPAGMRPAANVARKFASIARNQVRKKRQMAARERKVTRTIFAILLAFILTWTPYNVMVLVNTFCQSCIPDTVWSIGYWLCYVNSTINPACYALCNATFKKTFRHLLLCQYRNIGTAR
Outline: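 System: HEK293 cells with M4 receptor and GIRK channels | Incubation: Cells overnight at 37 °C, BTC-AM loading 1 h, reads 2 min total | Technique: Kinetic BTC-AM fluorescence sampled at 1 Hz, 10 s pre-addition baseline | Measure: Post-addition slope, 15–24 s, of baseline-normalized fluorescence | Control set: Carbachol positive, DMSO negative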

[7] = blockers of RIG-like receptor reporter activation – cell-based, Sendai virus stimulus, luciferase, 10K MLSCN set, TLR/RLR signaling modifier project, primary screen (AID 602276;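 active = inhibition at or above 50% at 10 µM; inactive = inhibition below 50%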;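 note: firefly luciferase from ISG56 promoter only with Renilla not read in this screen; 0% = Sendai virus plus DMSO and 100% = medium plus DMSO without virus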); conditions: HEK293 RL24 IRF3 luciferase reporter, at 10 µM, stronger effect = higher value
[8] = TLR3 IRF3 reporter activation blockers – cell-based, poly I:C stimulus, luciferase, 10K MLSCN set, primary screen (AID 602277;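 active = inhibition of the reporter signal at or above 50%; inactive = inhibition below 50%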); conditions: HEK293-TLR3 RL24 IRF3 luciferase reporter, at 10 µM, stronger effect = higher value

| SMILES | cell count [1] | inhibition [1] | inhibition of aggregation [2] | nuclei count [2] | inhibition [3] | nuclei count [3] | fluorescence slope [4] | NADPH fluorescence slope [5] | fluorescence slope [6] | inhibition [7] | inhibition [8] |
| --- | --- | --- | --- | --- | --- | --- | --- | --- | --- | --- | --- |
| COCCCNC(=O)CCc1nc2cccnc2n1Cc1ccc(OC)cc1 | 462 | 4.3% (inactive) | -13.4% (inactive) | 124% | -16.4% (inactive) | 98.8% | -0.286 (inactive) | -2.5e-05 (inactive) | 0.006 (inactive) | 14.4% (inactive) | 1.17% (inactive) |
| CCOC(=O)c1c(C)oc2c1c(C=NCc1ccccn1)c(O)c1ccccc12 | 738 | 4.7% (inactive) | 7.3% (inactive) | 84.9% | -112% (inactive) | 124% | -0.322 (inactive) | -2.5e-05 (inactive) | 0.00123 (inactive) | 8.4% (inactive) | 29.2% (inactive) |
| Cc1ccccc1CNS(=O)(=O)c1ccc2c(c1)OCCO2 | 450 | 3.6% (inactive) | 2.1% (inactive) | 108% | -11.6% (inactive) | 96.6% | -0.558 (inactive) | -1.9e-05 (inactive) | 0.00348 (inactive) | 7.7% (inactive) | 11.3% (inactive) |
| COC(=O)c1cn(-c2ccccc2)nc1C(=O)OC | 232 | 5.8% (inactive) | -0.8% (inactive) | 92.6% | 24% (inactive) | 77.4% | -0.441 (inactive) | -7.4e-05 (inactive) | 0.00607 (inactive) | 4.01% (inactive) | 1.15% (inactive) |
| O=C(Nc1ccc(Cl)cc1C(=O)Nc1ccncc1)c1ccco1 | 393 | 2.1% (inactive) | -7.4% (inactive) | 81.3% | -148% (inactive) | 101% | -0.316 (inactive) | -1.2e-05 (inactive) | 0.00491 (inactive) | 18.3% (inactive) | 28.5% (inactive) |
| Cc1ccc2c(c1C)NC(C)CC2C (centres undefined) | 553 | 9.8% (inactive) | 5.9% (inactive) | 101% | 35.5% (inactive) | 100% | -0.604 (inactive) | -2.8e-05 (inactive) | 0.0052 (inactive) | 11.1% (inactive) | 13.6% (inactive) |
| COCCn1c(SCC(=O)c2ccccc2)nc2c(c1=O)SC(C)C2 (centres undefined) | 232 | 7.3% (inactive) | -6.9% (inactive) | 101% | -17.9% (inactive) | 99.1% | -0.45 (inactive) | -0.000101 (inactive) | 0.00738 (inactive) | 1.47% (inactive) | 7.51% (inactive) |
| O=C1c2ccccc2C(=O)N1OCc1ccccc1 | 457 | -6% (inactive) | 13.7% (inactive) | 80.1% | -71.8% (inactive) | 126% | -0.608 (inactive) | -3.7e-05 (inactive) | 0.00373 (inactive) | 16.6% (inactive) | 21.5% (inactive) |
| O=C1CC2CS(=O)(=O)CC2N1c1ccc(Oc2ccccc2)cc1 (centres undefined) | 330 | 3.1% (inactive) | 5.7% (inactive) | 88.5% | -33.8% (inactive) | 106% | -0.395 (inactive) | -8.8e-05 (inactive) | 0.00573 (inactive) | 17.3% (inactive) | 33% (inactive) |
| O=C(NCc1ccccc1)N1CCn2c(nc3ccccc32)C1 | 555 | 2.5% (inactive) | 8.2% (inactive) | 99.6% | -13.3% (inactive) | 111% | -0.413 (inactive) | -2.6e-05 (inactive) | 0.00568 (inactive) | -0.797% (inactive) | -7.43% (inactive) |
| CCOc1ccccc1N1CCN(c2nc(N)c(C#N)c(CC#N)c2C#N)CC1 | 687 | -1.7% (inactive) | -18.6% (inactive) | 88.7% | -68.9% (inactive) | 105% | -0.592 (inactive) | -1e-05 (inactive) | 0.00416 (inactive) | 20.4% (inactive) | 17.9% (inactive) |
| Cc1ccc(S(=O)(=O)NC(C(=O)OCC(=O)NC2CCS(=O)(=O)C2)C(C)C)cc1 (centres undefined) | 654 | -10.1% (inactive) | 9.6% (inactive) | 93.4% | -40.2% (inactive) | 109% | -0.578 (inactive) | 9.1e-06 (inactive) | 0.0094 (inactive) | -14% (inactive) | 18.4% (inactive) |
| COC(=O)C1=C(C)Nc2nnnn2C1c1ccc(Cl)cc1Cl (centres undefined) | 433 | 7.3% (inactive) | -5.9% (inactive) | 105% | 1.2% (inactive) | 105% | -0.482 (inactive) | -4.5e-05 (inactive) | 0.0056 (inactive) | 13.6% (inactive) | 19.3% (inactive) |
| CC(=O)Nc1ccc(S(=O)(=O)n2cnc(C)c2)cc1 | 697 | -10.2% (inactive) | -20.6% (inactive) | 99.8% | -26.8% (inactive) | 118% | -0.584 (inactive) | 4.1e-05 (inactive) | 0.0072 (inactive) | -6.5% (inactive) | -8.68% (inactive) |
| CCc1cc(-c2[nH]ncc2-c2ccc3c(c2)OCO3)c(O)cc1O | 511 | 0.5% (inactive) | 26% (inactive) | 97.8% | -11.5% (inactive) | 111% | -0.572 (inactive) | 3.5e-05 (inactive) | 0.00533 (inactive) | 14% (inactive) | -66.6% (inactive) |
| COCCOC(=O)C1=C(C)N=c2s/c(=C\c3cccs3)c(=O)n2C1c1cccs1 (centres undefined) | 331 | -4.7% (inactive) | -47% (inactive) | 98.1% | -148% (inactive) | 110% | -0.251 (inactive) | -1.4e-05 (inactive) | 0.00423 (inactive) | -5.37% (inactive) | -16.7% (inactive) |
| COc1ccc(CN(C)CC(=O)c2c(N)n(Cc3ccccc3)c(=O)n(C)c2=O)c(OC)c1 | 459 | -21.4% (inactive) | -15.1% (inactive) | 103% | 2.2% (inactive) | 98.3% | -0.579 (inactive) | -1.3e-05 (inactive) | 0.00645 (inactive) | 17.1% (inactive) | 24.3% (inactive) |
| CCc1cc2c(NCCC(=O)O)ncnc2s1 | 507 | 15.8% (inactive) | 4.4% (inactive) | 103% | 13.4% (inactive) | 110% | -0.562 (inactive) | 1.3e-05 (inactive) | 0.00669 (inactive) | 12.3% (inactive) | 17.4% (inactive) |
| CCOc1cc2[nH]c(=O)n(CCCCC(=O)N3CCCCCC3)c(=O)c2cc1OCC | 218 | 2.2% (inactive) | 4.8% (inactive) | 86.8% | 14.4% (inactive) | 89.8% | -0.437 (inactive) | -0.00041 (inactive) | 0.00663 (inactive) | 14.3% (inactive) | 18.4% (inactive) |
